ChEMBL document CHEMBL1124177, “Synthesis, configuration, and evaluation of two conformationally restrained analogues of phencyclidine” (J Med Chem, 1988)

Tests used:
Rattus norvegicus [1] = experiment: The compound was tested for its stereotyped behavior after intracerebroventricular introduction in the rat; type: functional
Outline: (§1)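 Sprague–Dawley rats (~200 g), caged singly, adapted ≥1 h, each used once. Intracerebroventricular dosing. Scored on the Sturgeon PCP rating scale immediately, at 2.5 and 5 min, then every 5 min until back to control. Dose–response built from peak-effect ratings, ≥18 rats per curve. ED50 (nmol/rat) and confidence limits by computerized Finney assay.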

[2] = target: Glutamate receptor ionotropic, NMDA 2C (Rattus norvegicus, UniProt Q00961); experiment: Binding affinity of compound against Phencyclidine receptor by displacement of [3H]TCP; details: read-out: Ki app
Outline: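 Membrane preparation incubated in triplicate with 2 nM [3H]TCP plus varying displacer levels in 5 mM Tris-HCl pH 7.4, 1 h, room temperature. Filtered on filters presoaked in 0.5% polyethylenimine, rinsed with Tris buffer, counted by liquid scintillation. Specific binding defined with 10 μM TCP. Mean ±SEM of at least three experiments.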

Rattus norvegicus [3] = experiment: The compound was tested for ataxia after intracerebroventricular introduction in the rat; type: functional; outline: as §1

Glutamate receptor ionotropic, NMDA 2C, sequence (Q00961 whole entry): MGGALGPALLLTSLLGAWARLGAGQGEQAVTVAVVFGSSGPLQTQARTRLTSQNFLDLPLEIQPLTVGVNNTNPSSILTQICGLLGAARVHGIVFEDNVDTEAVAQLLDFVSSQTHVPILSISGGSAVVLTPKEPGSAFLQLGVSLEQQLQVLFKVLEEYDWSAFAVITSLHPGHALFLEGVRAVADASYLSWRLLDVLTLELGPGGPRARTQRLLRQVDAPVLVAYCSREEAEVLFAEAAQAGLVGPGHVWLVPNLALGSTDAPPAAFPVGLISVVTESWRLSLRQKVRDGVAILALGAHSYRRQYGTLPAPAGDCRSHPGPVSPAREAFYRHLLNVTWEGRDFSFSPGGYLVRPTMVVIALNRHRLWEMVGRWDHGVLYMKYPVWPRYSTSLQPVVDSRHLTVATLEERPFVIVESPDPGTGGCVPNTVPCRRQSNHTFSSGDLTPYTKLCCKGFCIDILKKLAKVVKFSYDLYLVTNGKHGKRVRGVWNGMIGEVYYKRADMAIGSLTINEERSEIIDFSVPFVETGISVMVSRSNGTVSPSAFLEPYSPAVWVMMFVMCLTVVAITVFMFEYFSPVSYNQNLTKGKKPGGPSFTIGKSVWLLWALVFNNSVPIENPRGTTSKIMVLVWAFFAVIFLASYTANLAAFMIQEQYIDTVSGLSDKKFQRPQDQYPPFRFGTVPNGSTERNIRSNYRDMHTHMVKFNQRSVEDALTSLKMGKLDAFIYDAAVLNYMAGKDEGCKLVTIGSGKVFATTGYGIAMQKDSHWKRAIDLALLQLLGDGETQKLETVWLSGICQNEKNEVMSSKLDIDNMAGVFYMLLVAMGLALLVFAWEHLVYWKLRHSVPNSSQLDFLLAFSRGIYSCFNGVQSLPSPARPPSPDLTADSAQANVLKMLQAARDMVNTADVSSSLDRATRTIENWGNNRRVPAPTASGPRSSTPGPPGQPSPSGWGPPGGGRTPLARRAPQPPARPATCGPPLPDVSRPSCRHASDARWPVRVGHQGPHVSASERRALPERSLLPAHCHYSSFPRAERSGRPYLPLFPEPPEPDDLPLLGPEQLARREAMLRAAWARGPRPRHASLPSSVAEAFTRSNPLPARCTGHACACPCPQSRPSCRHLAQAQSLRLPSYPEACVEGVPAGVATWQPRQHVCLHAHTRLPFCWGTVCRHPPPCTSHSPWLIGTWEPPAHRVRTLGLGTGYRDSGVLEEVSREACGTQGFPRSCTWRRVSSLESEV

Row | Compound | ED50 (Rattus norvegicus [1]) | Ki [2] | ED50 (Rattus norvegicus [3])
1 | c1ccc([C@@H](C2CC3CC3C2)N2CCCCC2)cc1 (some centres undefined) | 310 nM | 680 nM | 300 nM
2 | c1ccc([C@H](C2CC3CC3C2)N2CCCCC2)cc1 (some centres undefined) | 400 nM | 630 nM | 450 nM
3 | c1ccc(C2(N3CCCCC3)CCCCC2)cc1 [PHENCYCLIDINE] | 150 nM | 91 nM | 210 nM
